Experimental data reported in ChEMBL document CHEMBL3763097, “Synthesis and biological evaluation of 5,10-dihydro-11H-dibenzo[b,e][1,4]diazepin-11-one structural derivatives as anti-cancer and apoptosis inducing agents” (Eur J Med Chem, 2016).
Active and inactive are the calls of the source. No cut-off for these calls is given here.

Assays:
A549 [1] = experiment: Induction of reactive oxygen species generation in human A549 cells at 0.5 to 2 uM after 48 hrs by carboxy-DCFDA staining based spectrofluorometry relative to control; format: functional
MCF7 = experiment: Cytotoxicity against human MCF7 cells assessed as growth inhibition after 72 hrs by MTT assay; format: functional, cell-based; conditions: MCF7, 72 h
Method in brief: (§1)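 Cells in RPMI 1640 (PC-3, A549, MDA-MB-231) or DMEM (U87MG, MCF-7) with 10% FBS, passages 4-10, were seeded at 3000-5000 per well and left 24 h. Compounds in DMSO/medium were added for 72 h; DMSO served as control. MTT (5 mg/mL) was added for 4 h and formazan dissolved in DMSO. Absorbance was read at 570 nm minus 630 nm. % inhibition was taken versus DMSO, with IC50 by probit; mean ± SD of three experiments in triplicate.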

MDA-MB-231 [2] = experiment: Induction of apoptosis in human MDA-MB-231 cells assessed as viable cells at 2 uM after 24 hrs by Annexin V-FITC/PI dual staining based flow cytometry (reference value: 91%); format: functional; conditions: MDA-MB-231, 24 h, read-out: Activity
[3] = Cytotoxicity against human PC3 cells assessed as growth inhibition after 72 hrs by MTT assay; format: functional, cell-based; conditions: PC-3, 72 h; method in brief: as §1
A549 [4] = experiment: Cell cycle arrest in human A549 cells assessed as accumulation at G2/M phase at 0.5 uM after 24 to 48 hrs by propidium iodide staining based flow cytometry (reference value: 22.3 to 31%); format: functional
Method in brief: (§2)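 Cells were seeded at 1×10^6 per well and treated 24 h later with 0.5, 1 or 2 µM compound; DMSO-treated cells served as control. Methods give harvest at 48 h (floating plus trypsinised cells); the figure legend says 24 h. Cells were fixed in 70% ethanol for 30 min at 4 °C and stained with PI, Triton X-100 and RNase A for 15 min in the dark. 10000 events were counted by flow cytometry.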

MDA-MB-231 [5] = experiment: Disruption of mitochondrial membrane potential in human MDA-MB-231 cells at 0.5 to 2 uM after 48 hrs by Rhodamine-123 staining based spectrofluorometry; format: functional
Method in brief: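 Cells were seeded at 5×10^5 cells/mL overnight and treated with 0.5, 1 and 2 µM compound; the methods say 24 h and the results text says 48 h. Trypsinised cells were washed and stained with rhodamine-123 (2 µM in PBS) for 30 min at room temperature in the dark, washed and read by spectrofluorometer. Data are mean ± SD of three independent experiments.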

A549 [6] = experiment: Cell cycle arrest in human A549 cells assessed as accumulation at S phase at 2 uM after 24 to 48 hrs by propidium iodide staining based flow cytometry (reference value: 18.3%); format: functional; method in brief: as §2
A549 [7] = experiment: Induction of apoptosis in human A549 cells assessed as early apoptotic cells at 1 uM after 24 hrs by Annexin V-FITC/PI dual staining based flow cytometry (reference value: 5.3%); format: functional
A549 [8] = experiment: Cell cycle arrest in human A549 cells assessed as accumulation at G0/G1 phase at 0.5 uM after 24 to 48 hrs by propidium iodide staining based flow cytometry (reference value: 49.1%); format: functional; method in brief: as §2
A549 [9] = experiment: Induction of apoptosis in human A549 cells assessed as viable cells at 2 uM after 24 hrs by Annexin V-FITC/PI dual staining based flow cytometry (reference value: 85%); format: functional; conditions: A549, 24 h, read-out: Activity
MDA-MB-231 [10] = experiment: Induction of reactive oxygen species generation in human MDA-MB-231 cells at 0.5 to 2 uM after 48 hrs by carboxy-DCFDA staining based spectrofluorometry relative to control; format: functional
MDA-MB-231 [11] = experiment: Cell cycle arrest in human MDA-MB-231 cells assessed as accumulation at G2/M phase at 2 uM after 24 to 48 hrs by propidium iodide staining based flow cytometry (reference value: 20.2%); format: functional; method in brief: as §2
A549 [12] = experiment: Cytotoxicity against human A549 cells assessed as growth inhibition after 72 hrs by MTT assay; format: functional, cell-based; conditions: A549, 72 h; method in brief: as §1
MDA-MB-231 [13] = experiment: Induction of apoptosis in human MDA-MB-231 cells assessed as condensation of nuclei at 0.5 to 2 uM after 48 hrs by Hoechst […] staining based fluorescence microscopy; format: functional, cell-based
Method in brief: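 Cells at 25×10^4 per well were allowed to adhere 24 h, then treated with 0.5, 1 and 2 µM compound for 48 h at 37 °C. After a PBS wash they were stained with Hoechst […] (5 µg/mL) for 30 min at room temperature and washed twice. Nuclear morphology was viewed by fluorescence microscopy (ex 350/em 460 nm).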

A549 [14] = experiment: Induction of apoptosis in human A549 cells assessed as late apoptotic cells at 0.5 uM after 24 hrs by Annexin V-FITC/PI dual staining based flow cytometry (reference value: 4.5%); format: functional
MDA-MB-231 [15] = experiment: Cell cycle arrest in human MDA-MB-231 cells assessed as accumulation at G2/M phase after 24 to 48 hrs by propidium iodide staining based flow cytometry; format: functional; method in brief: as §2
MDA-MB-231 (human) [16] = experiment: Induction of apoptosis in human MDA-MB-231 cells assessed as late apoptotic cells at 2 uM after 24 hrs by Annexin V-FITC/PI dual staining based flow cytometry (reference value: 4.5%)
MDA-MB-231 [17] = experiment: Cell cycle arrest in human MDA-MB-231 cells assessed as accumulation at G2/M phase at 1 uM after 24 to 48 hrs by propidium iodide staining based flow cytometry (reference value: 20.2%); format: functional; method in brief: as §2
MDA-MB-231 [18] = experiment: Induction of apoptosis in human MDA-MB-231 cells assessed as late apoptotic cells at 1 uM after 24 hrs by Annexin V-FITC/PI dual staining based flow cytometry (reference value: 6.2%); format: functional
A549 [19] = experiment: Cell cycle arrest in human A549 cells assessed as accumulation at S phase at 0.5 uM after 24 to 48 hrs by propidium iodide staining based flow cytometry (reference value: 18.3%); format: functional; method in brief: as §2
MDA-MB-231 [20] = experiment: Cell cycle arrest in human MDA-MB-231 cells assessed as accumulation at G0/G1 phase at 1 uM after 24 to 48 hrs by propidium iodide staining based flow cytometry (reference value: 74.4%); format: functional; method in brief: as §2
A549 [21] = experiment: Induction of apoptosis in human A549 cells assessed as viable cells at 1 uM after 24 hrs by Annexin V-FITC/PI dual staining based flow cytometry (reference value: 85%); format: functional; conditions: A549, 24 h, read-out: Activity
MDA-MB-231 [22] = experiment: Induction of apoptosis in human MDA-MB-231 cells after 24 hrs by Annexin V-FITC/PI dual staining based flow cytometry; format: functional, cell-based
A549 [23] = experiment: Induction of apoptosis in human A549 cells assessed as necrotic cells at 2 uM after 24 hrs by Annexin V-FITC/PI dual staining based flow cytometry (reference value: 5.2%); format: functional
MDA-MB-231 (human) [24] = experiment: Induction of apoptosis in human MDA-MB-231 cells assessed as early apoptotic cells at 2 uM after 24 hrs by Annexin V-FITC/PI dual staining based flow cytometry (reference value: 5.3%)
MDA-MB-231 [25] = experiment: Induction of apoptosis in human MDA-MB-231 cells assessed as necrotic cells at 0.5 uM after 24 hrs by Annexin V-FITC/PI dual staining based flow cytometry (reference value: 1.9%); format: functional
[26] = Cytotoxicity against human U87MG cells assessed as growth inhibition after 72 hrs by MTT assay; format: functional, cell-based, U-87MG ATCC; conditions: U-87 MG; method in brief: as §1

With O=C1c2ccccc2Nc2ccccc2N1Cc1cn(Cc2ccccc2)nn1 the “fold change (FC)” value (A549 [1]) was 1.8, the IC50 (MCF7) was 7.29 µM and the viability at 2 µM (MDA-MB-231 [2]) was 62%. The IC50 [3] was 4.21 µM, the Activity (A549 [4]) was 36.6% and the Activity (MDA-MB-231 [5]) was 20%. For the same compound, the Activity (A549 [6]) was 13.8%, the Activity (A549 [7]) was 14.5% and the Activity (A549 [8]) was 42.8%. For the same compound, the viability at 2 µM (A549 [9]) was 63.8%, the “fold change (FC)” value (MDA-MB-231 [10]) was 2.09 and the Activity (MDA-MB-231 [11]) was 63.4%. The IC50 (A549 [12]) was 0.71 µM, the Activity (MDA-MB-231 [13]) was “Active” and the Activity (A549 [14]) was 12.7%. For the same compound, the Activity (MDA-MB-231 [15]) was “Dose-dependent effect”, the Activity (MDA-MB-231 (human) [16]) was 17% and the Activity (MDA-MB-231 [17]) was 33.6%. For the same compound, the Activity (MDA-MB-231 [18]) was 11.5%, the Activity (A549 [19]) was 19.5% and the Activity (MDA-MB-231 [20]) was 60.1%. For the same compound, the viability at 1 µM (A549 [21]) was 72%, the Activity (MDA-MB-231 [22]) was “Dose-dependent effect” and the Activity (A549 [23]) was 3.8%. For the same compound, the Activity (MDA-MB-231 (human) [24]) was 15.4%, the Activity (MDA-MB-231 [25]) was 2.5% and the IC50 [26] was 6.97 µM.
